Laboratory results taken from ChEMBL document CHEMBL2331439 (J Med Chem, 2013).

How the values were obtained:
[1] = molecular target: Protein kinase C beta type (Homo sapiens) (UniProt P05771); experiment: Inhibition of recombinant PRKCB1 (unknown origin) at 5 uM by FRET-based Z'-LYTE assay
Summary of the method: (§1)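 Z'-LYTE FRET peptide (coumarin/fluorescein) phosphorylation was followed by protease development. Wells included a protease control for interference with development and a fluorescence control for interference with the FRET read. Values above 100% or below 0% were treated as maximal or no inhibition.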

[2] = molecular target: T1, Mitogen-activated protein kinase 14 (Homo sapiens, UniProt Q16539); experiment: Inhibition of recombinant MAPK14 (unknown origin) by FRET-based Z'-LYTE assay
[3] = molecular target: Tyrosine-protein kinase Lck (Homo sapiens) (UniProt P06239); experiment: Inhibition of recombinant LCK (unknown origin) at 5 uM by FRET-based Z'-LYTE assay
Summary of the method: (§2)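 Single-point panel screen at 5 μM in duplicate. ATP is at the apparent Km of each kinase, and the Z'-LYTE FRET peptide substrate is used. Each point has two control wells: a protease control for interference with development and a fluorescence control for interference with the FRET read-out. Values above 100% are treated as maximal inhibition and values below 0% as none.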

[4] = molecular target: Insulin receptor (Homo sapiens) (UniProt P06213); experiment: Inhibition of recombinant INSR (unknown origin) at 5 uM by FRET-based Z'-LYTE assay; summary of the method: as §2
[5] = molecular target: Serine/threonine-protein kinase Nek1 (Homo sapiens) (UniProt Q96PY6); experiment: Inhibition of recombinant NEK1 (unknown origin) at 5 uM by FRET-based Z'-LYTE assay; summary of the method: as §2
[6] = molecular target: Phosphatidylinositol 4,5-bisphosphate 3-kinase catalytic subunit gamma isoform (Homo sapiens) (UniProt P48736); experiment: Inhibition of recombinant PIK3CG (unknown origin) at 5 uM after 1 hr by FRET-based adapta assay
Summary of the method: (§3)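 After inhibitor and all reaction components are added, the reaction runs for 1 h. ADP formed by the kinase displaces an antibody-tracer complex, so reduced ADP gives a high TR-FRET signal. Inhibition is calculated against a control.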

[7] = molecular target: RAF proto-oncogene serine/threonine-protein kinase (Homo sapiens, UniProt P04049); experiment: Inhibition of recombinant RAF1 (unknown origin) by cascade reaction assay
[8] = molecular target: Dual specificity tyrosine-phosphorylation-regulated kinase 3 (Homo sapiens) (UniProt O43781); experiment: Inhibition of recombinant DYRK3 (unknown origin) at 5 uM by FRET-based Z'-LYTE assay; summary of the method: as §2
[9] = molecular target: T1, Mitogen-activated protein kinase 14; experiment: Inhibition of recombinant MAPK14 (unknown origin) at 5 uM by cascade reaction assay
[10] = molecular target: Casein kinase I isoform gamma-2 (Homo sapiens) (UniProt P78368); experiment: Inhibition of recombinant CSNK1G2 (unknown origin) at 5 uM by FRET-based Z'-LYTE assay; summary of the method: as §2
[11] = molecular target: AMP-activated protein kinase (AMPK) alpha-1/beta-1/gamma-1 (Homo sapiens, UniProt P54619+Q13131+Q9Y478); experiment: Inhibition of recombinant AMPK A1/B1/G1 (unknown origin) by FRET-based Z'-LYTE assay; format: protein-complex assay
[12] = molecular target: Serine/threonine-protein kinase pim-1 (Homo sapiens) (UniProt P11309); experiment: Inhibition of recombinant PIM1 (unknown origin) at 5 uM by FRET-based Z'-LYTE assay; summary of the method: as §2
[13] = molecular target: Mitogen-activated protein kinase kinase kinase kinase 4 (Homo sapiens) (UniProt O95819); experiment: Inhibition of recombinant MAP4K4 (unknown origin) at 5 uM by FRET-based Z'-LYTE assay; summary of the method: as §2
[14] = molecular target: Aurora kinase A (Homo sapiens) (UniProt O14965); experiment: Inhibition of recombinant AURKA (unknown origin) at 5 uM by FRET-based Z'-LYTE assay; summary of the method: as §2
[15] = molecular target: Ribosomal protein S6 kinase beta-1 (Homo sapiens, UniProt P23443); experiment: Inhibition of recombinant RPS6KB1 (unknown origin) at 5 uM by FRET-based Z'-LYTE assay; summary of the method: as §1
[16] = molecular target: RAC-alpha serine/threonine-protein kinase (Homo sapiens, UniProt P31749); experiment: Inhibition of recombinant AKT1 (unknown origin) at 5 uM by FRET-based Z'-LYTE assay; summary of the method: as §2
[17] = molecular target: Angiopoietin-1 receptor (Homo sapiens) (UniProt Q02763); experiment: Inhibition of recombinant TEK (unknown origin) at 5 uM by FRET-based Z'-LYTE assay; summary of the method: as §1
[18] = molecular target: Tyrosine-protein kinase SYK (Homo sapiens) (UniProt P43405); experiment: Inhibition of recombinant SYK (unknown origin) at 5 uM by FRET-based Z'-LYTE assay; summary of the method: as §1
[19] = molecular target: Hepatocyte growth factor receptor (Homo sapiens) (UniProt P08581); experiment: Inhibition of recombinant MET (unknown origin) at 5 uM by FRET-based Z'-LYTE assay; summary of the method: as §2
[20] = molecular target: Epidermal growth factor receptor (Homo sapiens) (UniProt P00533); experiment: Inhibition of recombinant EGFR (unknown origin) at 5 uM by FRET-based Z'-LYTE assay; summary of the method: as §2
[21] = molecular target: Mitogen-activated protein kinase 1 (Homo sapiens, UniProt P28482); experiment: Inhibition of recombinant ERK2 (unknown origin) by FRET-based Z'-LYTE assay
[22] = molecular target: CDK9/cyclin T1 (Homo sapiens) (UniProt O60563+P50750); experiment: Inhibition of recombinant CDK9/cyclin T1 (unknown origin) at 5 uM after 1 hr by FRET-based adapta assay; format: protein-complex assay; summary of the method: as §3
[23] = molecular target: Dual specificity mitogen-activated protein kinase kinase 1 (Homo sapiens, UniProt Q02750); experiment: Inhibition of recombinant MEK1 (unknown origin) by cascade reaction assay
[24] = molecular target: Mast/stem cell growth factor receptor Kit (Homo sapiens) (UniProt P10721); experiment: Inhibition of recombinant KIT (unknown origin) at 5 uM by FRET-based Z'-LYTE assay; summary of the method: as §2
[25] = molecular target: Phosphorylase b kinase gamma catalytic chain, liver/testis isoform (Homo sapiens) (UniProt P15735); experiment: Inhibition of recombinant PHKG2 (unknown origin) at 5 uM by FRET-based Z'-LYTE assay; summary of the method: as §2
[26] = molecular target: T2, Vascular endothelial growth factor receptor 2 (Homo sapiens, UniProt P35968); experiment: Inhibition of recombinant KDR (unknown origin) by FRET-based Z'-LYTE assay
[27] = molecular target: MAP kinase-activated protein kinase 2 (Homo sapiens, UniProt P49137); experiment: Inhibition of recombinant MAPKAPK2 (unknown origin) by FRET-based Z'-LYTE assay
[28] = molecular target: T2, Vascular endothelial growth factor receptor 2; conditions: 5 uM
[29] = molecular target: Cyclin-dependent kinase 1/cyclin B1 (Homo sapiens) (UniProt P06493+P14635); experiment: Inhibition of recombinant CDK1/cyclin B (unknown origin) at 5 uM by FRET-based Z'-LYTE assay; format: protein-complex assay; summary of the method: as §2
[30] = molecular target: Serine/threonine-protein kinase MARK2 (Homo sapiens) (UniProt Q7KZI7); experiment: Inhibition of recombinant MARK2 (unknown origin) at 5 uM by FRET-based Z'-LYTE assay; summary of the method: as §2
[31] = molecular target: Ribosomal protein S6 kinase alpha-3 (Homo sapiens) (UniProt P51812); experiment: Inhibition of recombinant RPS6KA3 (unknown origin) at 5 uM by FRET-based Z'-LYTE assay; summary of the method: as §1

T1 sequence (Q16539 whole entry): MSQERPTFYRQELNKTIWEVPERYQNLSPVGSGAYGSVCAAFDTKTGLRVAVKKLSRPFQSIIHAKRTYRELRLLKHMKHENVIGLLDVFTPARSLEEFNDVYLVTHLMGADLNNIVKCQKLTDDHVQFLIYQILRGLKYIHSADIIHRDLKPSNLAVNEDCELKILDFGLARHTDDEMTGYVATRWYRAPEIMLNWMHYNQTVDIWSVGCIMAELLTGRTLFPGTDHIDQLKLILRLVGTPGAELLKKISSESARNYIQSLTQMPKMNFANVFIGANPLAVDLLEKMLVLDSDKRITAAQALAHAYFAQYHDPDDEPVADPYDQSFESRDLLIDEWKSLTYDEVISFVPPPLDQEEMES
T2 sequence (P35968 whole entry): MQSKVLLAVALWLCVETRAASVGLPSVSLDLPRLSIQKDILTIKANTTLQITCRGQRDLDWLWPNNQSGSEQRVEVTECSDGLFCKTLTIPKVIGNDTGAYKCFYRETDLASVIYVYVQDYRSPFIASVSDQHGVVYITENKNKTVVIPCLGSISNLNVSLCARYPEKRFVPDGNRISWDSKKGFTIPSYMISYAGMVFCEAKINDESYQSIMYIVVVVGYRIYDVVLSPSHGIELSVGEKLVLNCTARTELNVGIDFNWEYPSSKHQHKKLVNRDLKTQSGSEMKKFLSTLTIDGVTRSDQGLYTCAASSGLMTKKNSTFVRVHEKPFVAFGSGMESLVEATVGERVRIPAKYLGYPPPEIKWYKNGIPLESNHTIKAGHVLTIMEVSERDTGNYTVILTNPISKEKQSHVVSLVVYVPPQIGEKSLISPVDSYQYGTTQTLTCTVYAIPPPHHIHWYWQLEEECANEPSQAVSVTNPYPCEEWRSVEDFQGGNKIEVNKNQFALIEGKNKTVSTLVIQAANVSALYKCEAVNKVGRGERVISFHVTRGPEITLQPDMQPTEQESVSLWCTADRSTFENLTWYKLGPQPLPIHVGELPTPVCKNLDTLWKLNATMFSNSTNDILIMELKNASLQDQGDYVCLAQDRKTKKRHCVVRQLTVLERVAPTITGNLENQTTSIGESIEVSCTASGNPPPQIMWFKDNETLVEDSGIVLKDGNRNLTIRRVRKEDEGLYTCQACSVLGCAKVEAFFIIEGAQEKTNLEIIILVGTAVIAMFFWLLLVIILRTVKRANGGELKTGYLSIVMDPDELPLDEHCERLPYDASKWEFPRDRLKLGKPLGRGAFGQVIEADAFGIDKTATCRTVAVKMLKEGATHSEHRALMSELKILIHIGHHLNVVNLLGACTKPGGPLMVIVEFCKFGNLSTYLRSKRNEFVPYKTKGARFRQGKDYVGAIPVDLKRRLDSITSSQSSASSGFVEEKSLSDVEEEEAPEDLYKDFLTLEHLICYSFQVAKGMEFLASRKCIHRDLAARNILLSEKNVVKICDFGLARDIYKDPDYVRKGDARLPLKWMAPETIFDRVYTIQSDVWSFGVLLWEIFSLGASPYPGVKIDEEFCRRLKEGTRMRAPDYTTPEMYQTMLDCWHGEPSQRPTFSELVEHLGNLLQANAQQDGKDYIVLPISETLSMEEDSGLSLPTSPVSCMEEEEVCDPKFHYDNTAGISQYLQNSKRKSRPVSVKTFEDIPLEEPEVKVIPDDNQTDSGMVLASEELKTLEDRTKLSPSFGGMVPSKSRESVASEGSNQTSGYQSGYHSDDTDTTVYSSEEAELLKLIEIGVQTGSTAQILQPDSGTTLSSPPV
Sequence of AMP-activated protein kinase (AMPK) alpha-1/beta-1/gamma-1 (P54619 whole entry): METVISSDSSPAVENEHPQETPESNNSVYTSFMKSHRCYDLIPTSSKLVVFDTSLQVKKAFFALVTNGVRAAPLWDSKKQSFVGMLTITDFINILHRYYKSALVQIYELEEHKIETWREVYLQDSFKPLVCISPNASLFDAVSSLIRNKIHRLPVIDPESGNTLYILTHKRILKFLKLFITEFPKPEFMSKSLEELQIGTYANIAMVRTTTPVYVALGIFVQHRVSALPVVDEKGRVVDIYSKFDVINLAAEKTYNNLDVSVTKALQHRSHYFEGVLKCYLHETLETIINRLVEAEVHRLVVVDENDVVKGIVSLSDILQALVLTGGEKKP
Sequence of AMP-activated protein kinase (AMPK) alpha-1/beta-1/gamma-1 (Q9Y478 whole entry): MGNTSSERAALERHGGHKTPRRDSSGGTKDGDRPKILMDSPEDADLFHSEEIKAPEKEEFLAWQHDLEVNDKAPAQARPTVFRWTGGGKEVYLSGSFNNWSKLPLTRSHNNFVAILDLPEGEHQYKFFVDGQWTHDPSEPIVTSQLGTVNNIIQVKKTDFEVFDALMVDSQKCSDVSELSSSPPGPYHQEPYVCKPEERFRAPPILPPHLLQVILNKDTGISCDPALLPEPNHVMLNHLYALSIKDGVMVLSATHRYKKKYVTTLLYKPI
Sequence of AMP-activated protein kinase (AMPK) alpha-1/beta-1/gamma-1 (Q13131 whole entry): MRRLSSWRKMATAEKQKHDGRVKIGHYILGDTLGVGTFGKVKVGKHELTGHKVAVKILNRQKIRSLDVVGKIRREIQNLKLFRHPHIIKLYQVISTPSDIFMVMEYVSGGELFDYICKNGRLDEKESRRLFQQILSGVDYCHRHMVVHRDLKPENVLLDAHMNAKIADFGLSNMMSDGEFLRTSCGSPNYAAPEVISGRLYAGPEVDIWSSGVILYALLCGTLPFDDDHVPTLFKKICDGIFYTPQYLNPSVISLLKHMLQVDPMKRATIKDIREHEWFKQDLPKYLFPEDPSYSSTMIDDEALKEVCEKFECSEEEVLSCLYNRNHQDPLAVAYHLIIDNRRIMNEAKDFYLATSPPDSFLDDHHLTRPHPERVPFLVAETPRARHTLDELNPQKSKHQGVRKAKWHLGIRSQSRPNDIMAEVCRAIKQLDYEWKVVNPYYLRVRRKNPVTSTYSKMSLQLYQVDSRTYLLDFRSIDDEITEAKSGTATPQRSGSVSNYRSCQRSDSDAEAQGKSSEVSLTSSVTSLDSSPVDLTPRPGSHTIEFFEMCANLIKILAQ
Sequence of Serine/threonine-protein kinase pim-1 (Homo sapiens) (P11309 whole entry, looked up): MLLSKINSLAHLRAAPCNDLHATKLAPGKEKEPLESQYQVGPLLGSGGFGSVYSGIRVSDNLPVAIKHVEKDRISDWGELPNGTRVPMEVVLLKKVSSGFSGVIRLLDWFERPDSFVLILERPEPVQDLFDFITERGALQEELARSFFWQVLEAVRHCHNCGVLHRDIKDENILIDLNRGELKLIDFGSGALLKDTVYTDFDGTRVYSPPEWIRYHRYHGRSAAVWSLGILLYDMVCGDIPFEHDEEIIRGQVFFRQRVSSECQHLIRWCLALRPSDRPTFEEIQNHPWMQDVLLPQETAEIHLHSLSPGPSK
Sequence of RAF proto-oncogene serine/threonine-protein kinase (P04049 whole entry): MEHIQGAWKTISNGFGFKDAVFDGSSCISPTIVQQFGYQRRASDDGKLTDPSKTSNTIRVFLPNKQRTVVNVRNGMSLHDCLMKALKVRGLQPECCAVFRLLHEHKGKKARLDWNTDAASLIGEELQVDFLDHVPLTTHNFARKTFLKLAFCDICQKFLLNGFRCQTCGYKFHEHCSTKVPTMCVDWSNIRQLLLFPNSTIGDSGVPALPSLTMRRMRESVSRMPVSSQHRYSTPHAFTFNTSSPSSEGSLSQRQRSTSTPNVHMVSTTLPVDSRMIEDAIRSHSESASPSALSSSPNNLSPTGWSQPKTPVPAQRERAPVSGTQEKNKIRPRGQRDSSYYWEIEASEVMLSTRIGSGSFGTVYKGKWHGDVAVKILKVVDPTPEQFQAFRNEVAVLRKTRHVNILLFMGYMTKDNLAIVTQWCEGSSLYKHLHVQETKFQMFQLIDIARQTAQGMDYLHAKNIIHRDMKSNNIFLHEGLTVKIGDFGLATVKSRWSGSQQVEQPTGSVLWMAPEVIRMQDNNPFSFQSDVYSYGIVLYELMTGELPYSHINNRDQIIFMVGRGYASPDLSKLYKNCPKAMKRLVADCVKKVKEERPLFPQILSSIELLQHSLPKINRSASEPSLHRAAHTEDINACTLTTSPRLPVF
Sequence of Mitogen-activated protein kinase 1 (P28482 whole entry): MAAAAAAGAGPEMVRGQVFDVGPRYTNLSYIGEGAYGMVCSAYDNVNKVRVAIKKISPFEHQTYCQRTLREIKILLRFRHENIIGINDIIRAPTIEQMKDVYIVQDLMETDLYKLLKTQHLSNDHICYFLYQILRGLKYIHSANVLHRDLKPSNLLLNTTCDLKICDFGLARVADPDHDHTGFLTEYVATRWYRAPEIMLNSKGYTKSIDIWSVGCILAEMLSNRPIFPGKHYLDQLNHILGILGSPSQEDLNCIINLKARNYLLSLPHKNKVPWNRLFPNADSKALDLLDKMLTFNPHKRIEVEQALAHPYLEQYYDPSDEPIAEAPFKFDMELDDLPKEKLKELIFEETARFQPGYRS
Sequence of Ribosomal protein S6 kinase beta-1 (P23443 whole entry, looked up): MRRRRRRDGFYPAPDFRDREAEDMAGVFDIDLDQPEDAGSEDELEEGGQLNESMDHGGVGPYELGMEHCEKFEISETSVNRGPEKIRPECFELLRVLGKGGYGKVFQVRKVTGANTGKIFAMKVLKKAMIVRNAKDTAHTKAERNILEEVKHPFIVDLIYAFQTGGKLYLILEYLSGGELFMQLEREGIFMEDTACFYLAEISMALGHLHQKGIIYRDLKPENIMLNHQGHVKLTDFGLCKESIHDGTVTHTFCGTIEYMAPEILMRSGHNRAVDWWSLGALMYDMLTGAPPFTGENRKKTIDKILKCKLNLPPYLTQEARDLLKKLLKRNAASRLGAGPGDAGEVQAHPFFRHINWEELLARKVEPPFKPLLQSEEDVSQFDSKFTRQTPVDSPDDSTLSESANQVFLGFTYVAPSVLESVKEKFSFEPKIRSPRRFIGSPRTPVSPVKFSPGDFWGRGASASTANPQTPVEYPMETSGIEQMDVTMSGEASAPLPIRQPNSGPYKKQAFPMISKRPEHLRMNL

inhibition [1]: 91%
IC50 [2]: 35 µM
inhibition [3]: 13%
inhibition [4]: 15%
inhibition [5]: 102%
inhibition [6]: 34%
IC50 [7]: 1600 nM
inhibition [8]: 48%
inhibition [9]: 104%
inhibition [10]: 12%
IC50 [11]: 1500 nM
inhibition [12]: 10%
inhibition [13]: 72%
inhibition [14]: 77%
inhibition [15]: 101%
inhibition [16]: 107%
inhibition [17]: 51%
inhibition [18]: 45%
inhibition [19]: 75%
inhibition [20]: -9%
IC50 [21]: 4 µM
inhibition [22]: 26%
IC50 [23]: 1100 nM
inhibition [24]: 2%
inhibition [25]: 37%
IC50 [26]: 660 nM
IC50 [27]: 6.7 µM
inhibition [28]: 89%
inhibition [29]: 24%
inhibition [30]: 22%
inhibition [31]: 77%
Compound: O=C1/C(=C/c2ccccn2)CNC/C1=C\c1ccccn1
